These results are taken from ChEMBL document CHEMBL4024779, “Novel Terminal Bipheny-Based Diapophytoene Desaturases (CrtN) Inhibitors as Anti-MRSA/VISR/LRSA Agents with Reduced hERG Activity” (J Med Chem, 2018).

Numbering of substitutions follows the chain as printed. The source made the active and inactive calls. The rule behind the calls is not given here. Where only a bound is given, the exact number is not on record here.

The target of one data set is Cytochrome P450 2C19 (Homo sapiens, UniProt P33261). The data set is described as follows: Inhibition of CYP2C19 in human liver microsomes using mephenytoin as substrate upto 10 uM after 45 mins in presence of NADPH by LC-MS/MS analysis. It counts as ADME.
Chain of Cytochrome P450 2C19 (P33261 whole entry): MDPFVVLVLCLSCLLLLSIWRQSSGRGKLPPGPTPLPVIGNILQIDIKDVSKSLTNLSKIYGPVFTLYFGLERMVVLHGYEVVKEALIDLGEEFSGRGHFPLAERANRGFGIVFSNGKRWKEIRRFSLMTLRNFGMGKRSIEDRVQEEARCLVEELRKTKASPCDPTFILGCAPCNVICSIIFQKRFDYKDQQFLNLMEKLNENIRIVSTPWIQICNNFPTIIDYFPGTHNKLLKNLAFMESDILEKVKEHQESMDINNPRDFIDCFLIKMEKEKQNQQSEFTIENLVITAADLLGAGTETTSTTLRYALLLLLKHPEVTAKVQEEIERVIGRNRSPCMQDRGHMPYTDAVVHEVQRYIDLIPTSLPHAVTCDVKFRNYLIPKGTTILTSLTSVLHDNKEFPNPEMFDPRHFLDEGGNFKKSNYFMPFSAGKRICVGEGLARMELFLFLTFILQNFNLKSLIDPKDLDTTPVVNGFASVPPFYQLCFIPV
Data set [1] is described as follows: AUC (0 to 24 hrs) in Sprague-Dawley rat at 10 mg/kg, po administered as single dose by LC-MS/MS analysis. Details: time < 24 hr, dose 10 mg/kg, route oral. The conditions noted are these: in vivo. The format is ADME, organism-based.
A short description of data set [2]: Cmax in Sprague-Dawley rat at 10 mg/kg, ip administered as single dose by LC-MS/MS analysis. It counts as ADME, organism-based. The arrangement: dose 10 mg/kg, route intraperitoneal. The conditions noted are these: in vivo.
Data set [3] in a line: Tmax in Sprague-Dawley rat at 5 mg/kg, iv administered as single dose by LC-MS/MS analysis. It counts as ADME, organism-based. The following applies: in vivo.
Data set [4] in a line: Half life in Sprague-Dawley rat at 10 mg/kg, po administered as single dose by LC-MS/MS analysis. It counts as ADME, organism-based. The following applies: in vivo.
Data set [5] in a line: Half life in Sprague-Dawley rat at 10 mg/kg, ip administered as single dose by LC-MS/MS analysis. The format is ADME, organism-based. The following applies: in vivo.
Data set [6] in a line: AUC (0 to infinity) in mouse at 2 mg/kg, iv administered as single dose by LC-MS/MS analysis. The format is ADME, organism-based. Details: dose 2 mg/kg, time infinity, route intravenous. The conditions noted are these: in vivo.
Data set [7] can be described thus: AUC (0 to infinity) in mouse at 10 mg/kg, po administered as single dose by LC-MS/MS analysis. It counts as ADME, organism-based. Details: dose 10 mg/kg, time infinity, route oral. The following applies: in vivo.
Data set [8] is described as follows: Clearance in mouse at 2 mg/kg, iv administered as single dose by LC-MS/MS analysis. The format is ADME, organism-based. The conditions noted are these: in vivo.
Data set [9] can be described thus: Oral bioavailability in mouse at 10 mg/kg administered as single dose by LC-MS/MS analysis. The format is ADME, organism-based. The following applies: in vivo.
Data set [10] relates to Staphylococcus aureus. In words: In vivo anti-virulence activity against methicillin-resistant Staphylococcus aureus Mu50 infected in BALB/c mouse model assessed as reduction in bacterial load in kidneys at 0.05 mg bid for 3.5 days administered intraperitoneally 6 hrs post infection by serial dilution method. It counts as functional. Details: scale not given: the % may be the effect or the level left.

Data set [11] in a line: Inhibition of CrtN in methicillin-resistant Staphylococcus aureus NRS100 assessed as reduction in staphyloxanthin levels after 48 hrs by spectrophotometric method-based pigment inhibition assay.
A short description of data set [12]: Inhibition of CrtN in methicillin-resistant Staphylococcus aureus NRS108 assessed as reduction in staphyloxanthin levels after 48 hrs by spectrophotometric method-based pigment inhibition assay.
Data set [13] can be described thus: Inhibition of CrtN in methicillin-resistant Staphylococcus aureus NF65Y assessed as reduction in staphyloxanthin levels after 48 hrs by spectrophotometric method-based pigment inhibition assay.
Data set [14] deals with Staphylococcus aureus. In words: In vivo anti-virulence activity against methicillin-resistant Staphylococcus aureus NF65Y infected in BALB/c mouse model assessed as reduction in bacterial load in kidney at 0.1 mg bid for 3.5 days administered intraperitoneally 6 hrs post infection by serial dilution method relative to vancomycin. The format is functional, organism-based. In outline:
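Mice infected retro-orbitally with S. aureus NF65Y (3.5 × 10^8 CFU) or XN108 (2.1 × 10^8 CFU). Test compound given i.p. b.i.d. starting 6 h post-infection. […] Log10 CFU per kidney and heart counted. Two-tailed Mann−Whitney test.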

In data set [15] the test system is Staphylococcus aureus. In words: In vivo anti-virulence activity against Staphylococcus aureus Newman infected in BALB/c mouse model assessed as reduction in bacterial load in kidney at 0.4 mg bid for 3.5 days administered orally 6 hrs post infection by serial dilution method relative to control. It counts as functional. Details: scale not given: the % may be the effect or the level left. The essentials:
(§1)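 Mice got 3.1 × 10^7 CFU S. aureus Newman by retro-orbital injection. Oral compound was given b.i.d. for 3.5 d, starting 6 h after infection. […] Log10 CFU was counted per kidney and per heart.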

The subject of data set [16] is Staphylococcus aureus. The data set is described as follows: In vivo anti-virulence activity against Staphylococcus aureus Newman infected in BALB/c mouse model assessed as reduction in bacterial load in heart at 0.1 mg bid for 3.5 days administered orally 6 hrs post infection by serial dilution method relative to control. It counts as functional, organism-based. The essentials:
as §1

The test system of the next data set is Rattus norvegicus. In words: Toxicity in Sprague-Dawley rat at 60 to 1000 mg/kg, po administered as single dose assessed as poisoning symptoms measured immediately post administration. It counts as organism-based. The conditions noted are these: in vivo. In outline: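 Acute toxicity study: 30 rats randomly split into three groups and given a single oral dose (60, 250 or 1000 mg/kg) on day 1. Animals were watched for poisoning symptoms and mortality immediately after dosing and over a 2-week post-treatment period. Behaviour, water/food consumption and body weight were also tracked.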

Data set [17] has as its target T1, 4,4'-diapophytoene desaturase (4,4'-diaponeurosporene-forming) (Staphylococcus aureus (strain MW2)) (UniProt Q8NUQ6).
T1 sequence (whole entry): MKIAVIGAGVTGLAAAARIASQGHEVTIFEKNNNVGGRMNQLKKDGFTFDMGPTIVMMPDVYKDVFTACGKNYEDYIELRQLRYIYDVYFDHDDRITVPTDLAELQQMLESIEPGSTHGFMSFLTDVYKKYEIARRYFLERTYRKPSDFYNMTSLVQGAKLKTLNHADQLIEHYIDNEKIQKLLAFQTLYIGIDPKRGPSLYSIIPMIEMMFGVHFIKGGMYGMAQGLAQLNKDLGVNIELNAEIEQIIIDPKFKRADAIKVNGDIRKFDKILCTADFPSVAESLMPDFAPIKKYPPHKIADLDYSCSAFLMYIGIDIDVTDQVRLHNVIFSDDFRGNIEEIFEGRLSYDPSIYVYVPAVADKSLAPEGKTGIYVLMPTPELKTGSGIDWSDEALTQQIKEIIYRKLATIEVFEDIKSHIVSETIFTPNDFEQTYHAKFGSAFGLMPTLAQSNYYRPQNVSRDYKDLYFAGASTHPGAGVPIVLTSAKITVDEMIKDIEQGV
The conditions noted are these: Staphylococcus aureus subsp. aureus MW2; USA400; 1 uM.

Data set [18] deals with T2, 4,4'-diapophytoene desaturase (4,4'-diaponeurosporene-forming) (Staphylococcus aureus (strain Mu50 / ATCC 700699)) (UniProt Q99R76).
T2 sequence (whole entry): T1 sequence (whole entry) with Q500R
The following applies: Staphylococcus aureus subsp. aureus Mu50; 1 uM.

Data set [19] deals with Voltage-gated inwardly rectifying potassium channel KCNH2 (Homo sapiens, UniProt Q12809). The data set is described as follows: Inhibition of human ERG expressed in CHO cells at -80 mV holding potential after 3 mins by QPatch test. It counts as cell-based. (In general: The patch-clamp technique gives a direct electrical read-out from membranes.)
Chain of Voltage-gated inwardly rectifying potassium channel KCNH2 (Q12809 whole entry): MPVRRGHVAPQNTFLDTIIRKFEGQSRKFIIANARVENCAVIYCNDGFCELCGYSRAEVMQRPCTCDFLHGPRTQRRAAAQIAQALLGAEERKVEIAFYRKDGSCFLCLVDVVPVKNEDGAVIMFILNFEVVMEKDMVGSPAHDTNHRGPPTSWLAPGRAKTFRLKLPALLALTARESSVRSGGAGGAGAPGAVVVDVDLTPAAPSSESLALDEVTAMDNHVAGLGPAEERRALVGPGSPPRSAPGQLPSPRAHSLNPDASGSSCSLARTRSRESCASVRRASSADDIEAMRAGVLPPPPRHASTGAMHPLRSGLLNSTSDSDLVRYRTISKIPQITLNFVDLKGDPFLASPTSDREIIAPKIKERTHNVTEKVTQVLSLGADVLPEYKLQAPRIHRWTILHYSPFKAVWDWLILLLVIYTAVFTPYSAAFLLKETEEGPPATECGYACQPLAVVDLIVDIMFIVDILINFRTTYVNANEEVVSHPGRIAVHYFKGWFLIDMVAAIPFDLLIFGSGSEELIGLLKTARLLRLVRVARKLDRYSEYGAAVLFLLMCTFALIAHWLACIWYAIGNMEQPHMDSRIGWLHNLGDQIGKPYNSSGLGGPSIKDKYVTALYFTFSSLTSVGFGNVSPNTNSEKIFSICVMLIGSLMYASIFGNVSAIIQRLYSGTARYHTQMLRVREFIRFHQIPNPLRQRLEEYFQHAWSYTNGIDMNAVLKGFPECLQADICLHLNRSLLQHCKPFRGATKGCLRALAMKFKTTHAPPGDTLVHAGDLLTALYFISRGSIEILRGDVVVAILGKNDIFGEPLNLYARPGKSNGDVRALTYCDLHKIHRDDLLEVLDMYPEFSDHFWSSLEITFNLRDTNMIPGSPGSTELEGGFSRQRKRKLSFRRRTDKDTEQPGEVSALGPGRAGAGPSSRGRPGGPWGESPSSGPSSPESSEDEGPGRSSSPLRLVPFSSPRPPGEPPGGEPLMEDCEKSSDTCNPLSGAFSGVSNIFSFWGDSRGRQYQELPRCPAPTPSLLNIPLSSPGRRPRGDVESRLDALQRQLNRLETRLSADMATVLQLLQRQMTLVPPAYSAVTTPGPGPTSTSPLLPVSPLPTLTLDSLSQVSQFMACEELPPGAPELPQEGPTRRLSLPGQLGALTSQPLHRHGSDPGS

On to `CN(C/C=C/c1ccc(-c2ccccc2)cc1)Cc1coc2ccccc12.Cl`, for which the IC50 (in general, the point on the concentration scale where inhibition reaches its midpoint) at Cytochrome P450 2C19 was more than 10000 nM; in [11], 1.2 nM; in data set [12], 5.6 nM; in data set [13] it was 1 nM. For the same compound, the AUC(0-t) (commonly the area under the concentration-time curve up to a stated or last time point) at 24 h in [1] is 899 ng·h/mL. Moreover, the Cmax – broadly, the peak of the concentration-time curve – in [2] turned out to be 130 µg/mL. For the same compound, in data set [3], the Tmax (usually the time from dosing to the highest level) was determined as 4.8 min. The half-life – broadly, how long it takes for the measured level to halve – in data set [4] is 1.29 h; in data set [5], 7.61 h. The total exposure AUC(0-inf) (usually total exposure, with the tail of the curve extrapolated) came out at 1090 ng·h/mL in [6] and 4560 ng·h/mL in [7]. Besides, the clearance – broadly, the volume of plasma or blood freed of the substance per unit of time – in [8] is 30.7 mL/min/kg. In addition, in data set [9], the bioavailability (in general, dose-corrected exposure relative to a reference, in per cent) worked out at 83.8%. The Activity is listed as more than 91.8% in the data set with Staphylococcus aureus [10], 90% in the data set with Staphylococcus aureus [15] and “Non-Toxic” in the data set with Rattus norvegicus. Further, the result with Staphylococcus aureus [14] was Active. In the data set with Staphylococcus aureus [16], the outcome was inactive. Further, the Survival was determined as 2.3% in data set [17] and 2.7% in [18].

In turn, `CN(C/C=C/c1ccc(-c2ccccc2)cc1)Cc1cccc2cc[nH]c12.Cl` displayed an IC50 in data set [19] of more than 40000 nM.
